Screens deposited in PubChem by Broad Institute.
Most compounds without a hit are left out; they make up all but 2.5% or so of the library.
ERAP1 inh – inhibitors of human ERAP1 aminopeptidase; Q9NZ08; inhibition, % at 10.7 µM; 340,000 tested, 0.15% active; recombinant ERAP1, Leu-AMC fluorescence, 60 min;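 active = mean replicate inhibition of at least 30%, or all replicates individually reaching that 30% level; inactive = mean below 30% and not every replicate reaching it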;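 also: 0% = neutral control wells and 100% = L-leucinethiol positive control wells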
PglD inh – inhibitors of Campylobacter jejuni PglD acetyltransferase; purified PglD enzyme, DTNB colorimetric CoA detection; inhibition, % at 12.5 µM; 360,000 tested, 0.098% active; AID 602405; in the data active = inhibition above about 16%, passing the limit was not always enough; inconclusive = no clear call, values can overlap the other calls
DENV2 CPE rescue – inhibitors of DENV2 cytopathic effect | CPE inhibition, % at 9.99 µM | DENV2-infected cells, cytopathic effect rescue, plate reader | 350,000 tested, 1.7% active | AID 651640; in the data active = CPE inhibition above about 20%, passing the limit was not always enough; inconclusive = no clear call, values can overlap the other calls; tested in BHK-21 cells;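 also: 0% = median of neutral control wells and 100% = median of positive control wells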
SIRT5 inh – sirtuin-5 (human) deacylase inhibition; Q9NXA8; Purified SirT5, succinyl-peptide AMC, trypsin-coupled fluorescence; inhibition, % at 15 µM; 330,000 tested, 1.1% active; AID 652115; in the data active = inhibition above about 15%; inconclusive = no clear call, values can overlap the other calls
Target sequence (Q9NXA8 whole entry, looked up): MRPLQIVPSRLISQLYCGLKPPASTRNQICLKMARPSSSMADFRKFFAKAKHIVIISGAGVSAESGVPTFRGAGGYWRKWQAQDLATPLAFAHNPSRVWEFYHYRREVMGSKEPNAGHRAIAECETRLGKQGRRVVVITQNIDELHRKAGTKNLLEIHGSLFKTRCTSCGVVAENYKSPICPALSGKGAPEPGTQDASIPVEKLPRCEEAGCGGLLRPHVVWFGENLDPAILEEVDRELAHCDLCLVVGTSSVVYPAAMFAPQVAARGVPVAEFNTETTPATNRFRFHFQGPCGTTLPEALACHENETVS
E-sel inducer – E-selectin induction on HUVECs; HUVEC E-selectin immunofluorescence imaging; normalized: neutral wells 0, TNF-alpha wells 100; activation, % at 7.58 µM; 260,000 tested, 0.37% active;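 active = mean E-selectin-positive cell signal at least 10% of the positive control, reached in at least 60% of replicates, without over 20% cell loss; inconclusive = no rule given, readout overlaps actives, possibly toxicity-flagged; inactive = the rest, including those meeting only one limit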
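Read-out basis: % PE-positive cells; Test system: HUVEC primary endothelial cells; Technique: immunofluorescence imaging; Dosing: single-point compound dose.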
* = called active by the depositor; ? = inconclusive; . = no result shown; ! = a repeat was not active.

SMILES	ERAP1 inh	PglD inh	DENV2 CPE rescue	SIRT5 inh	E-sel inducer
CC(C)CN(C)Cc1c(C(=O)N2CCc3ccccc3C2)nc2ccc(Cl)cn12	-3	8	7	1	6
Cc1ccc2[nH]c(C(=O)N3CCN(C=O)CC3)cc2c1	0	-3	0	16*	.
C[C@@H]1CN([C@@H](C)CO)C(=O)c2cc(NC(=O)Nc3ccc4c(c3)OCO4)ccc2O[C@@H]1CN(C)S(=O)(=O)c1ccccc1	-3	-1	-5	5	-3
COc1cccc2sc3cc(NCc4ccc(C)o4)ccc3c(=O)c12	-13	2	56*	.	-1
CC(=O)Nc1ccc(NC(=O)COc2ccc(Br)cc2C)cc1	2	1	13	15*	.
CC[C@@H]1[C@H]2CCCC(=O)N3CC[C@@H](C[C@@H]1OC(=O)NCc1ccccc1)[C@@H]23	1	4	-2	-3	0
CCCSc1nnc(NC(=O)CSc2sc3c(O)cc(=O)[nH]c3c2C#N)s1	-1	2	4	26*	.
COc1ccc(NC(=O)Nc2ccc3c(c2)C(=O)N([C@H](C)CO)C[C@H](C)[C@@H](CN(C)Cc2ccc(C(F)(F)F)cc2)O3)cc1	1	3	20*	19*	0
CCN1CCN(CCCNC(=O)c2cc3c(s2)-c2ccccc2OC3)CC1	54*	-4	6	-64	.
CO[C@H]1CN(C)C(=O)c2cc(NS(=O)(=O)c3cccc(C)c3)ccc2OC[C@H](C)NC[C@@H]1C	2	0	2	1	0
CCOC(=O)C1=C(C)N=c2sc(=Cc3ccc(OCC(=O)O)cc3)c(=O)n2C1c1ccc(Cl)cc1 (stereo unspecified)	0	-4	20	21*	0
COc1cc(NC(C)=O)c2ncccc2c1Br	-1	3	89*	0	1
Cc1ccccc1-c1ccc(C2[C@@H]3CN(C(=O)Cc4ccncc4)C[C@H]2N3)cc1 (stereo partly specified)	.	.	86*!	.	0
Cc1noc(C)c1NC(=O)Nc1ccc2c(c1)CC(=O)N([C@@H](C)CO)C[C@@H](C)[C@@H](CN(C)C(=O)Nc1ccccc1)O2	2	-2	-8	-7	0
C[C@]1(C(=O)NCc2cc(F)cc(C(F)(F)F)c2)C=C[C@@H](Cc2ccccc2)N1C(=O)c1ccccc1	-1	-4	?	34*	0
Cc1ccccc1S(=O)(=O)N[C@@H]1CC[C@H](CCn2cc(-c3ccccc3)nn2)O[C@@H]1CO	4	4	21*	2	0
OC[C@@H]1[C@H](c2ccc(/C=C/c3ccccc3)cc2)[C@@H]2CN(Cc3cccnc3)CCCCN12	.	2	.	.	0
CC1CCCCN1Cc1c(O)ccc2c(=O)c(-c3ccc(Br)cc3)coc12 (stereo unspecified)	-3	3	-4	-10	40*
COc1ccc(NC(=O)C2CC(=O)N(c3ccc(C)cc3)C2)cc1S(=O)(=O)N1CCCCC1 (stereo unspecified)	0	0	-10	.	1
CC(/C=C1\SC(=S)N(C(C(=O)O)c2ccccc2)C1=O)=C\c1ccccc1 (stereo unspecified)	30*	.	-5	9	2
CC(=O)Nc1ccc(CNc2nc(NC(C)C)nc3cc(-c4ccccc4)sc23)cc1	7	2	10	0	33*
C[C@H](CO)N1C[C@H](C)[C@H](CN(C)C(=O)c2ccccn2)Oc2ncc(Br)cc2C1=O	-3	-3	73*!	-5	0
CO[C@@H]1CN(C)C(=O)c2cc(NS(=O)(=O)CC(F)(F)F)ccc2OC[C@H](C)N(Cc2nccs2)C[C@@H]1C	.	-5	.	2	0
C=CC[C@]1(C(=O)NCCCOC)COC(c2ccc(OCCCO)cc2)=N1	7	-3	-6	1	.
Cc1noc(C)c1NC(=O)Nc1ccc2c(c1)CC(=O)N([C@H](C)CO)C[C@H](C)[C@H](CN(C)C(=O)NC1CCCCC1)O2	2	2	-7	-6	0
SMILES	ERAP1 inh	PglD inh	DENV2 CPE rescue	SIRT5 inh	E-sel inducer
CS(=O)(=O)N(CC(=O)N1CCCC1)c1ccc(F)cc1	-6	-3	-5	.	0
COc1cc2c(cc1OC)C(c1cccc(Br)c1)NC(=O)C2 (stereo unspecified)	0	0	0	-1	.
C[C@@H]1CCCCO[C@@H](CN(C)C(=O)Nc2ccc3c(c2)OCO3)[C@@H](C)CN([C@@H](C)CO)C(=O)c2cc(NC(=O)Cc3ccccc3)ccc2O1	.	7	12	.	0
O=C(CSc1ccc2nnc(-c3ccccn3)n2n1)Nc1ccccc1	1	-4	71*	0	0
O=[N+]([O-])c1ccccc1SN(Cc1ccccc1)c1ccccn1	0	.	2	5	.
C[C@H]1CN([C@@H](C)CO)C(=O)c2cc(-c3cccnc3)cnc2O[C@H]1CN(C)C(=O)C1CCC1	2	0	24*	-3	1
CCS(=O)(=O)NCC[C@@H]1CC[C@@H](NC(=O)C2CC2)[C@@H](CO)O1	-4	.	46*	-5	0
O=c1[nH]cnc2c1ncn2C1CCC(CO)O1 (stereo unspecified)	6	.	-9	-5	0
N=C1S/C(=C\c2ccc(-c3ccccc3C(=O)O)o2)C(=O)N1c1ccc2c(c1)OCO2	0	.	8	7	.
COc1ccc2c(=O)cc(-c3ccncc3)oc2c1OC	0	-2	33*	.	0
Cc1ccc(-c2nc(C=Nc3ccc(O)cc3)c(O)o2)cc1	-1	.	1	4	-3
COc1cccc(-c2ccc3c(c2)O[C@H](CN(C)C(=O)c2ccccc2F)[C@H](C)CN([C@H](C)CO)S3(=O)=O)c1	2	-2	5	37*!	0
C[C@H]1CN([C@@H](C)CO)C(=O)c2cc(NS(=O)(=O)c3ccc(F)cc3)ccc2O[C@@H]1CN(C)Cc1ccc(-c2ccccc2)cc1	-1	2	-6	15*	1
O=C(c1ccncc1)N1CC[C@@H]2[C@H]1c1cc(-c3ccc(F)cc3)ccc1N[C@@H]2CO	4	0	17	-1	1
CCC(=O)Nc1nnc(SCc2ccc(F)cc2)s1	.	6	.	.	.
CC(C(=O)Nc1ccc(F)c(F)c1F)N(C)Cc1cccs1 (stereo unspecified)	3	2	2	16*	0
CCCN(C)C[C@@H]1OCCCC[C@H](C)Oc2ccc(NC(=O)c3ccccc3)cc2C(=O)N([C@H](C)CO)C[C@@H]1C	0	1	-6	6	0
O=C(CN1CCOCC1)N1CCCCN2[C@H](CO)[C@H](c3ccc(/C=C/c4ccccc4)cc3)[C@H]2C1	6	4	54*	5	0
C[C@@H]1CN([C@H](C)CO)C(=O)Cc2cc(NS(=O)(=O)c3ccc(Cl)cc3)ccc2O[C@H]1CN(C)CC1CCCCC1	-4	1	-3	14	-11
COc1ccc(C(=O)Nc2ccc3c(c2)C(=O)N(C)C[C@H](OC)[C@H](C)CN(C(C)=O)[C@@H](C)CO3)cc1	2	-1	7	-2	0
COc1ccc2c(CC(=O)NNC(=O)c3ccc(C)cc3)coc2c1	-1	1	-4	21*	0
